From ChEMBL document CHEMBL1154803, “Tetranortriterpenoids from Chisocheton paniculatus” (J Nat Prod, 2009)

How the values were obtained:
SMMC-7721 = test: Cytotoxicity against human SMMC7721 cells by MTT assay; type: functional, cell-based
Outline: (§1)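 MTT assay per a literature method. HeLa (cervical) and SMMC7721 (hepatoma) cells came from the Cell Bank of the Shanghai Institute of Cell Biology. Fluorouracil served as positive control. Three independent replicates were run, and IC50 values were reported.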

HeLa = test: Cytotoxicity against human HeLa cells by MTT assay; type: functional, cell-based; outline: as §1

C/C=C(\C)C(=O)O[C@@H]1[C@@H]2OC[C@]3(C)[C@H](OC(C)=O)C[C@H](O)[C@@](C)([C@@H]23)[C@H]2CCO[C@H]3C[C@@H](C4=CCOC4=O)C(C)=C3[C@]12C [CHISONIMBOLININ F]
IC50 (SMMC-7721): > 100 µM | IC50 (HeLa): > 100 µM

C/C=C(\C)C(=O)O[C@@H]1[C@@H]2OC[C@]3(C)[C@H](OC(C)=O)C[C@H](O)[C@@](C)([C@@H]23)[C@H]2C[C@H](OC)O[C@H]3C[C@@H](C4=CCOC4=O)C(C)=C3[C@]12C [CHISONIMBOLININ B]
IC50 (SMMC-7721): 50 µM | IC50 (HeLa): > 100 µM

C/C=C(\C)C(=O)O[C@@H]1[C@@H]2OC[C@]3(C)[C@H](OC(C)=O)C[C@H](OC(C)=O)[C@@](C)([C@@H]23)[C@H]2CCO[C@H]3C[C@@H](C4=CCOC4=O)C(C)=C3[C@]12C [CHISONIMBOLININ G]
IC50 (SMMC-7721): > 100 µM | IC50 (HeLa): > 100 µM

C/C=C(\C)C(=O)O[C@@H]1[C@@H]2OC[C@]3(C)[C@H](OC(C)=O)C[C@H](OC(C)=O)[C@@](C)([C@@H]23)[C@H]2C[C@H](OC)O[C@H]3C[C@@H](C4=CCOC4=O)C(C)=C3[C@]12C [CHISONIMBOLININ A]
IC50 (SMMC-7721): > 100 µM | IC50 (HeLa): > 100 µM

C/C=C(\C)C(=O)O[C@@H]1[C@@H]2OC[C@]3(C)[C@H](OC(C)=O)C[C@H](O)[C@@](C)([C@@H]23)[C@H]2C[C@H](O)O[C@H]3C[C@@H](C4=CCOC4=O)C(C)=C3[C@]12C [CHISONIMBOLININ D]
IC50 (SMMC-7721): 50 µM | IC50 (HeLa): 32 µM

C/C=C(\C)C(=O)O[C@@H]1[C@@H]2OC[C@]3(C)[C@H](OC(=O)/C(C)=C/C)C[C@H](O)[C@@](C)([C@@H]23)[C@H]2C[C@H](OC)O[C@H]3C[C@@H](C4=CCOC4=O)C(C)=C3[C@]12C [CHISONIMBOLININ C]
IC50 (SMMC-7721): 50 µM | IC50 (HeLa): 13 µM

C/C=C(\C)C(=O)O[C@@H]1[C@@H]2OC[C@]3(C)[C@H](OC(C)=O)C[C@H](O)[C@@](C)([C@@H]23)[C@H]2C[C@H](OCC)O[C@H]3C[C@@H](C4=CCOC4=O)C(C)=C3[C@]12C [CHISONIMBOLININ E]
IC50 (SMMC-7721): > 100 µM | IC50 (HeLa): > 100 µM
